In the library only some 4% were active in any assay of this set; here they are far more common.
Granule exo inh: lytic granule exocytosis inhibition. TALL-104 LAMP-1 surface exposure, flow cytometry; cells stimulated with thapsigargin and PMA. inhibition, % at 10 µM. 360,000 compounds, 0.66% hits. AID 651702;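 active means inhibition above about 55%, limit read from the data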
ABHD5-PLIN5 inh: blocks binding of human ABHD5 to perilipin-5; Q00G26+Q8WTS1; 360,000 compounds, 0.78% hits; Split G. princeps luciferase complementation, luminescence, 4 h; inhibition, % at 4 µM;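 active means inhibition above the mean inhibition across every tested compound plus 3 SD, cut at about 22% in these data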
Mdm2-MdmX inh: inhibitors of human Mdm2/MdmX interaction | O15151+Q00987 | SaOS-2 split-luciferase Mdm2/MdmX complementation, luminescence | inhibition, % at 8 µM | 330,000 compounds, 3% hits | AID 485346;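 active means inhibition of at least 50% at 8 µM in the primary screen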
Target sequence (O15151 whole entry, looked up): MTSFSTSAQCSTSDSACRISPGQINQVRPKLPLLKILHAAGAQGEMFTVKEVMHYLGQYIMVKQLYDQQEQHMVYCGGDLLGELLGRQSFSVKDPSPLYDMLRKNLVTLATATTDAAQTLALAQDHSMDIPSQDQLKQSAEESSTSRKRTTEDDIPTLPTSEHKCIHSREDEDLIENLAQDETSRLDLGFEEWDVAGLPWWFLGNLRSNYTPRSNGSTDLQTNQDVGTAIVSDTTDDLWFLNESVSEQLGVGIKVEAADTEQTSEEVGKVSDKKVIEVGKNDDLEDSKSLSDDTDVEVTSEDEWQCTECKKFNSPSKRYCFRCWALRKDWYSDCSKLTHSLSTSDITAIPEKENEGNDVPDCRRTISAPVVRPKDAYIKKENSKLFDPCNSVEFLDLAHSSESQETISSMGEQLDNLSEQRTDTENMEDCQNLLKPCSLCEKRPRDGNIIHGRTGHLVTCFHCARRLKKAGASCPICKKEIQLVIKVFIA
Target sequence (Q00987 whole entry, looked up): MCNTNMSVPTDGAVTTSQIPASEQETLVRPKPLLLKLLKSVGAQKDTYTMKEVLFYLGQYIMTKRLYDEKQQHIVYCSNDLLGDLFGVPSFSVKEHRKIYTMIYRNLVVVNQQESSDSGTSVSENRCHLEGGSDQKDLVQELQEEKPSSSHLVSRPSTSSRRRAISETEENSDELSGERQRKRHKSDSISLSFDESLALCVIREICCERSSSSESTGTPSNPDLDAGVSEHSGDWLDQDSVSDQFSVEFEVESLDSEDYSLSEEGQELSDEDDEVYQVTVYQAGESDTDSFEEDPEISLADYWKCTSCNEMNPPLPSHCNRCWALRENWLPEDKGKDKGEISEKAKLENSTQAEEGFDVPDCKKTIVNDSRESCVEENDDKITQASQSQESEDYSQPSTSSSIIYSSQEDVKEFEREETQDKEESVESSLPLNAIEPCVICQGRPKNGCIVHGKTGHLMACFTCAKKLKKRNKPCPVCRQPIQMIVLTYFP
CHOP UPR activ: activators of apoptotic arm of unfolded protein response (CHOP) | CHO-CHOP luciferase reporter, UPR activation, luminescence; percent of tunicamycin response over DMSO baseline | activation, % at 10 µM | 330,000 compounds, 0.34% hits;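 active means at 10 µM dose, activation of 40% or more, normalized to positive control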
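System: CHO-CHOP luciferase reporter cell line; amount: 500 cells/well; buffer or medium: F12 medium containing 10% fetal bovine serum; incubation: 6 h compound exposure at 37 °C after overnight seeding; measured by: luciferase luminescence after 10 min with Steady-Glo reagent; evaluation: % reporter activation, DMSO baseline versus tunicamycin full activation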
XBP1 UPR activ: adaptive UPR (XBP1) activation; CHO-XBP1 luciferase reporter, IRE1-XBP1 UPR activation, luminescence; percent of tunicamycin response, DMSO as zero; activation, % at 20 µM; 330,000 compounds, 0.33% hits; AID 463104;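 active means versus positive control, 20 µM dose yields 30% or more activation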
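Material: CHO cell line with stable XBP1 luciferase reporter; buffer or medium: F12 medium containing 10% fetal bovine serum; compound: single point, 20 µM final compound, 1% DMSO; incubation: 6 h treatment, 37 °C; measured by: glow luminescence from Steady-Glo reagent; evaluation: activation, % of tunicamycin; control set: tunicamycin high, DMSO low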
Mdm2 MdmX conf: confirmation of human Mdm2/MdmX interaction inhibitors; 10,000 compounds, 55% hits; inhibition, % at 8 µM; Mdm2-MdmX binding, luminescent assay; AID 489028; shares compounds with Mdm2-MdmX inh; in the data active means inhibition above about 40%
Full FLuc ctr: inhibits full-length luciferase, flagging false Mdm2/MdmX hits; shares compounds with Mdm2-MdmX inh; inhibition, % at 8 µM; 6,200 compounds, 77% hits; SaOS-2 full-length luciferase counterscreen, luminescence;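 active means mean inhibition at 8 µM reaching about 37%, which flags the compound as non-specific, limit read from the data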;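 further: p53-null SaOS-2 cells with luciferase driven by a doxycycline-inducible promoter; compound on cells about two nights before reading with doxycycline added after day one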
Of the large screens only hits and unclear results are named; the others gave an inactive call (follow-up assays come after a bar, where shown).

COc1cc(C)c(NC(=S)Nc2ccc(Cl)c(Cl)c2)cc1OC	none
NC(=O)c1c(NC(=O)CSc2nnc(Cc3ccccc3)n2Cc2ccco2)sc2c1CCC2	none
O=c1[nH][nH]cc1C=Nc1cc(Cl)ccc1O	none
CN(C)C=Nc1ncc2c3ccccc3n(CCN(C)C)c2c1C#N	Mdm2-MdmX inh 60 | Mdm2 MdmX conf 62 | Full FLuc ctr inactive
CCOC(=O)c1cnn(C(=O)c2ccccc2)c1N	none (no result: Mdm2-MdmX inh, CHOP UPR activ, XBP1 UPR activ)
Cc1ccc(S(=O)(=O)Nc2ccc3c(c2)n(C)c(=O)n3C)cc1	none
C=C1C(=O)O[C@H]2[C@H]1[C@@H](O)CC(=C)[C@@H]1CC(=O)[C@@H](C)[C@H]21	Mdm2-MdmX inh 61 | Mdm2 MdmX conf inactive
O=C(NCc1ccccc1)c1cccc2c1C(=O)c1ccc(/C=C/c3ccccc3)cc1S2(=O)=O	Mdm2-MdmX inh 77 | Mdm2 MdmX conf inactive
O=C(COC(=O)/C=C/c1ccc(C(F)(F)F)cc1)NCC1CCCCC1	none
COc1ccccc1N1CCN(S(=O)(=O)c2ccc3c(c2)NC(=O)C(C)C(=O)N3)CC1 (stereo not given)	none
COc1ccc(C(=O)OC(C)C(=O)NC(C)CCc2ccccc2)cc1[N+](=O)[O-] (stereo not given)	none
NS(=O)(=O)c1ccc(CCN2C(=O)/C(=C\c3ccc(Cl)cc3)SC2=S)cc1	Mdm2-MdmX inh 95.1 | Mdm2 MdmX conf 96.5 | Full FLuc ctr 46.4
C[C@@H]1[C@H]2[C@@H]3CC[C@@H](C3)[C@H]2CN[C@H]1c1cn(Cc2ccccc2)c2ccccc12	Mdm2-MdmX inh 54 | Mdm2 MdmX conf inactive
COC(=O)c1cc(N=Cc2c(O)c3ccccc3oc2=O)cc(C(=O)OC)c1	none
O=C(Nc1ccccc1)c1cccc(NC(=O)c2ccco2)c1	none
COc1cc(/C=N/NC(=O)c2cccc([N+](=O)[O-])c2)ccc1OCc1ccccc1	none
Nc1cccc(Oc2ccc3c(c2)C(=O)NC3=O)c1	none
COn1c(-c2ccccc2)c(C=O)c2ccccc21	none
O=C(Cn1ccc2ccccc2c1=O)NCCC(=O)N1CCCCC1	none
O=C1C(Cl)=C(NCCN2CCCCC2)C(=O)c2ccccc21	Granule exo inh 56, Mdm2-MdmX inh 99 | Mdm2 MdmX conf inactive
COc1cc2c(c(OC)c1OC)-c1ccc(N(C)CC(OC)OC)c(=O)cc1[C@@H](NC(C)=O)CC2	Mdm2-MdmX inh 68 | Mdm2 MdmX conf 63 | Full FLuc ctr 132
CC(/C=C/c1ccco1)=N\NC(=O)c1cccc(Cl)c1	none
Cc1ccc(/C=N/NC(=O)c2ccccc2OCc2ccc(F)cc2)o1	none
Cc1ccc2ncccc2c1[N+](=O)[O-]	none
CC(=O)NC(c1ccc(N(C)C)cc1)c1cc(Cl)c2cccnc2c1O (stereo not given)	none (no result: Mdm2-MdmX inh, CHOP UPR activ, XBP1 UPR activ)
Cc1ccc(-n2ncc3c(N4CCN(c5ccccc5)CC4)ncnc32)c(C)c1	Mdm2-MdmX inh 70.2 | Mdm2 MdmX conf 69.5 | Full FLuc ctr 64.0
O=C(/C=C/NNC(=O)c1ccccc1)c1ccccc1	none
O=C(O)c1c[nH]n2c(=S)ncnc12	none (no result: Mdm2-MdmX inh, CHOP UPR activ, XBP1 UPR activ)
COc1ccc(-n2nnc3c(=O)n(CC(=O)Nc4ccc5c(c4)OCCO5)cnc32)cc1OC	Mdm2-MdmX inh 79.9 | Mdm2 MdmX conf inactive
CCOC(=O)/C=c1\s/c(=C\c2c(OC)ccc3ccccc23)c(=O)n1CC(=O)NCC1CCCO1 (stereo not given)	Mdm2-MdmX inh 63 | Mdm2 MdmX conf 65 | Full FLuc ctr 77
O=C1/C(=C/c2ccccc2O)SC(=S)N1Cc1cccnc1	Granule exo inh 58, Mdm2-MdmX inh 73 | Mdm2 MdmX conf inactive
CCOC(=O)c1[nH]c2ccc(OC)cc2c1NC(=S)N1CCN(c2cccc(Cl)c2)CC1	Mdm2-MdmX inh 50.2 | Mdm2 MdmX conf inactive
COc1ccccc1-n1cnc2c(c1=O)c1nc3ccccc3nc1n2-c1ccc(C)cc1	Mdm2-MdmX inh 55 | Mdm2 MdmX conf 73 | Full FLuc ctr 65
CCCCOC(=O)NS(=O)(=O)c1sc(CC(C)C)cc1-c1ccc(Cn2c(CC)nc3c(C)cc(C)nc32)cc1	Mdm2-MdmX inh 89.4 (no result: Granule exo inh, ABHD5-PLIN5 inh) | Mdm2 MdmX conf inactive | Full FLuc ctr 71.8
COc1ccccc1NS(=O)(=O)c1cccc(NC(=O)Nc2ccc(Cl)cc2)c1	Mdm2-MdmX inh 93.8 | Mdm2 MdmX conf 42.6 | Full FLuc ctr 69.2
CCCC(=O)NC(c1ccc(OC)c(OC)c1)c1cc(Cl)c2cccnc2c1O (stereo not given)	Mdm2-MdmX inh 72.8 | Mdm2 MdmX conf 60.0 | Full FLuc ctr inactive
O=C(NC(=S)Nc1nc(-c2ccc(Br)cc2)cs1)c1ccco1	none
O=C(NCCCO)Nc1ccc2nc(-c3ccco3)c(-c3ccco3)nc2c1	none (no result: Granule exo inh, ABHD5-PLIN5 inh)
O=[N+]([O-])c1ccccc1/C=C/C=N/Nc1ccc(S(=O)(=O)Nc2ccc(Cl)cc2)cc1[N+](=O)[O-]	Mdm2-MdmX inh 56 | Mdm2 MdmX conf inactive
COc1cc(SC#N)ccc1N=Cc1c(C)[nH]n(-c2cccc3ccccc23)c1=O	none (no result: Granule exo inh, ABHD5-PLIN5 inh)
Cc1ccc(C)c(N2CCN(C(=O)C(Cc3ccccc3)n3cccc3)CC2)c1 (stereo not given)	Mdm2-MdmX inh 50 | Mdm2 MdmX conf inactive
COc1cc(OC)cc(-c2nnc(NC(=O)CCS(=O)(=O)c3ccc(F)cc3)o2)c1	Mdm2-MdmX inh 58.7 | Mdm2 MdmX conf 54.9 | Full FLuc ctr 64.5
O=C(CCCN1C(=O)/C(=C/c2ccccc2Cl)SC1=S)NNC(=O)c1ccccc1Cl	Mdm2-MdmX inh 56 | Mdm2 MdmX conf inactive
CCOC(=O)CNC(=O)CN1CCCN(S(=O)(=O)c2ccc(Br)s2)CC1	none
Cc1ccc(C)c(CSc2nc3[nH]ncc3c(=O)[nH]2)c1	Mdm2-MdmX inh 56.0 | Mdm2 MdmX conf 68.2 | Full FLuc ctr 48.1
O=C(c1cc([N+](=O)[O-])ccc1N1CCOCC1)N1CCN(c2ccccc2)CC1	Mdm2-MdmX inh 58 | Mdm2 MdmX conf 77 | Full FLuc ctr 95
O=C(NC(=S)N1CCCCC1)C12CC3CC(CC(C3)C1)C2	none
CCOC(=O)c1c(C)nc2sc3c(=O)n(-c4ccc(C(C)=O)cc4)cnc3c2c1-c1ccc(Cl)cc1	none

High-throughput results: PubChem, several laboratories
